Compounds with a hit are over-represented: about 2.7% of the library has one in this group of screens.
sdo1 growth: growth rescue of sdo1-depleted yeast, primary screen, S. cerevisiae, bone marrow failure model; S. cerevisiae sdo1-depleted JHY4D growth rescue, OD600 30 h; hits give high values; pdr5 snq2 efflux-pump mutant strain; z-score at 10 µM; hit rate 0.21% among 140,000; AID 817, 2007;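 active means z-score above 3 at both the 24 hr and the 30 hr optical density reads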;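 further: z-score against mean and SD of all compound wells on the same plate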
RAM inhibit: inhibitors of the yeast RAM network, primary screen, dse1pr::URA3 reporter, 5-FOA selection. inhibition, % at 50 µM. S. cerevisiae dse1pr::URA3 reporter, 5-FOA growth OD615, 2 d; analog-sensitive cbk1-as2 kinase mutant strain. hit rate 1.8% among 190,000;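 active means inhibition above a set limit, 3 SD over mean compound inhibition, cut at about 8.4% in these data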;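 further: 0% = DMSO-only wells with no growth and 100% = 10 µM 1-NA-PP1 full growth; inhibition rescues growth on 5-FOA so higher OD means more RAM inhibition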
BB579 growth dn: growth inhibitors of yeast BB579 in restrictive medium, primary screen, yeast lifespan-shortening project, S. cerevisiae | OD615, 48 h | hit rate 0.51% among 140,000 | inhibition, % at 10 µM | AID 804, 2007;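 active means inhibition above a set limit, 3 SD over the mean compound inhibition, cut at about 44% in these data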
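controls = amphotericin B 10 µg/mL, positive | assay system = DeaD yeast strain BB579 | schedule = 48 h compound exposure at 30 °C after 4 h preincubation | detection = OD615 turbidity measurement | medium = restrictive CSMM-D medium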
Yeast lifespan up: compounds extending yeast replicative lifespan, primary screen, S. cerevisiae, OD615 | S. cerevisiae growth with nicotinamide; deaD strain in restrictive glucose medium | inhibition of the nicotinamide effect, % at 10 µM | hit rate 0.68% among 130,000 | AID 775, 2007;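 active means inhibition above a set limit, placed 3 SD over the median of all compounds, cut at about 26% in these data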;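 further: 0% = nicotinamide-treated wells and 100% = cells grown without nicotinamide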
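assay system = DeaD-strain S. cerevisiae | buffer or medium = restrictive glucose medium | reagent = 1.5 mM nicotinamide | compound = 10 µM single point, 0.25% DMSO | incubation = 48 h compound exposure at 30 °C, humidified | signal = OD615 measurement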
RAM efflux-def: 5-FOA growth of efflux-deficient control yeast, dose response, counter-screen for RAM network inhibitor project, S. cerevisiae, OD615. shares compounds with RAM inhibit. S. cerevisiae efflux-deficient reporter strain, 5-FOA growth OD615, 2 days. max inhibition, %. 1,200 tested, under 10 active. AID 1305, 2008; call rule not given here;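 further: plate controls were vehicle for no effect and reference inhibitor for full effect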
An asterisk follows results filed as active; / = no result given.

SMILES	sdo1 growth	RAM inhibit	BB579 growth dn	Yeast lifespan up	RAM efflux-def
CCOC(=O)C1=C(Cc2ccc(OC)cc2)C(=O)c2ccccc2C1=O	-1.3	12*	-52	9	3
CCOC(=O)c1ccc(COC(=O)c2ccc3c(c2)-c2ccccc2C3=O)cc1	-0.22	12*	-4	-1	5
Cc1[nH]c2ccc(-c3n[nH]c(=S)n3-c3ccccc3)cc2c1C	-0.24	4	-23	1	/
COC(=O)c1cc(C(=O)NCc2ccccc2)c(=O)[nH]c1C	/	0	/	/	/
O=C(CNC(=S)N(Cc1ccccc1)Cc1ccccc1F)NCc1ccc(Cl)cc1	/	16*	/	/	2
CN1CCN(C2=Cc3ccccc3Sc3cc(F)c(F)cc32)CC1	-2.5	2	1	/	/
CCCCCCCCNC(=O)c1cccnc1SCC(=O)Nc1ccccc1OC	-1.1	12*	-18	-4	1
O=C(O)CCC(=O)NNc1ccccc1[N+](=O)[O-]	0.92	-1	-17	3	/
CCOC(=O)CC(=O)CSc1nc(N)c(C#N)c(-c2ccc(Cl)cc2)c1C#N	-1.1	13*	-20	2	3
Cn1c2ccccc2c(=O)c2c(=O)n(-c3ccccc3)c(C3CCCCC3)nc21	-1.4	4	-33	2	/
Cc1ccc(C)c(NC(=O)c2sc(Cl)nc2-c2ccccc2)c1	-1.1	15*	-49	-11	1
CCOC1OC(=O)C(Cl)=C1Nc1ccc(C)cc1 (stereo not given)	/	0	/	/	/
Cc1ccc(CNC(=O)CNC(=S)N(Cc2ccccc2)Cc2ccccc2F)cc1	/	12*	/	/	4
CCCCN(C)CCC(=O)Nc1ccc2c(c1)CCC2	/	2	/	/	/
O=C(CCSCCC(=O)NCCN1CCOCC1)NCCN1CCOCC1	0.83	-1	4	-5	/
Cc1ccc(-c2nc3cccnc3s2)cc1NS(=O)(=O)c1ccc2c(c1)OCCO2	-2.8	13*	-9	-10	2
Cc1ccsc1/C=C1\SC(=S)N(CC2CCCO2)C1=O (stereo not given)	/	2	/	/	/
Cn1cccc1C(=O)OCc1cc(Cl)cc2c1OCOC2	-1.5	12*	-47	-7	4
Cc1nn(Cc2ccccc2)c(C)c1NC(=O)CSc1n[nH]c(C)c1[N+](=O)[O-]	0.85	5	-23	3	/
CC12CCC(C(=O)n3c1nc1ccccc13)C2(C)C (stereo not given)	-0.88	0	7	8	/
CC(C)=CC(=O)OCC(=O)Nc1cc(C)cc(C)c1	/	2	/	/	/
CCCOC(=O)c1ccc(NC(=O)c2nc3nc(C)cc(C)n3n2)cc1	/	3	/	/	/
Cc1noc(C)c1CCC(=O)N1CCCC(CCC(=O)NCc2ccc(F)c(F)c2)C1 (stereo not given)	/	0	/	/	/
COc1cccc(/C=C(/C(=O)OCC(=O)NC2CCCCCCC2)c2ccccc2)c1	-0.17	13*	-37	2	5
O=c1[nH]c(C2CCN(S(=O)(=O)c3ccccc3)CC2)nc2c1nnn2Cc1ccccc1	/	3	/	/	/
SMILES	sdo1 growth	RAM inhibit	BB579 growth dn	Yeast lifespan up	RAM efflux-def
CCOCCOC(=O)C(C)Oc1ccc(Oc2nc(Cl)ccc2Cl)cc1 (stereo not given)	/	13*	/	/	2
Cc1ccc2nc(C3CCCN3Cc3nc(CCC(C)C)no3)[nH]c2c1 (stereo not given)	/	0	/	/	/
CCSC1=N/C(=C\c2ccc(-c3ccccc3[N+](=O)[O-])o2)C(=O)S1	-0.53	14*	-3	0	3
CC(C)CSc1nc(N2CCOCC2)c2c(c1C#N)CC(C)(C)SC2	0.59	22*	-32	-4	3
COC(=O)c1sc2ccccc2c1N	0.51	1	10	-14	/
CCN(CC)S(=O)(=O)c1cccc(-c2nnc(SCCCC(=O)c3ccc(F)cc3)o2)c1	-1.1	13*	-45	4	3
COc1ccc(-c2nc(SC(CC(=O)NCCN3CCOCC3)c3cccs3)n[nH]2)cc1 (stereo not given)	/	0	/	/	/
C/C(=N\OC(=O)c1ccc(F)cc1)c1sc(-c2ccccc2)nc1C	-0.54	6	-21	-5	/
CCOCCCNCc1ccc(OCCC(C)C)c(OC)c1	/	2	/	/	/
CCc1ccc(OCC(=O)NC(C)C)cc1	/	-1	/	/	/
COc1cc(-c2nc3ccc4ccccc4c3c3c2CCC3)cc(OC)c1O	-2.1	-1	-16	-13	/
COc1cc(C2CC(c3cccnc3)=NN2c2ccc(F)cc2)cc(OC)c1OC (stereo not given)	/	8	/	/	/
CCOC(=O)C1=C(C)N(C)C(C)=C(C(=O)OCC)C1c1ccsc1	/	2	/	/	/
CCc1ccc(NC(=S)N2CCNC(=O)C2CC(=O)OC)cc1 (stereo not given)	/	1	/	/	/
CCOC(=O)c1sc(-c2ccccc2)cc1NC(=O)c1ccc(S(=O)(=O)N(CCOC)CCOC)cc1	0.83	18*	-31	9	3
COc1cccc(CNC(=O)CNC(=S)N(Cc2ccccc2)Cc2ccccc2F)c1	/	12*	/	/	2
Cc1ccc(C(=O)Nc2ccc(C(=O)O)cc2)cc1S(=O)(=O)NCc1ccccc1	/	13*	/	/	3
Cc1ccccc1NC(=S)NCCC(c1ccccc1)c1ccccc1	-0.82	12*	36	-8	3
CCOc1ccc(NS(=O)(=O)c2cnc(Cl)c(Cl)c2)cc1	-1.7	-1	-66	2	/
CCOC(=O)CN(C(=O)COc1ccc2c(C)cc(=O)oc2c1)c1ccc(OCC)cc1	/	2	/	/	/
CC1CCCc2sc3ncn(N)c(=N)c3c21 (stereo not given)	/	1	/	/	/
Cc1ccc(/C=C2/Sc3ccccc3N(CC(=O)NCCCOC(C)C)C2=O)cc1	-1.4	13*	-40	3	4
COc1ccc2cc(-c3cc(C(=O)O)c4ccccc4n3)ccc2c1	0.78	-1	37	-13	/
C=CCc1cccc(/C=N/NC(=O)C(C)Nc2ccc(C)cc2)c1O (stereo not given)	-1.5	16*	7	1	1
CCOC(=O)c1ccc(NC(=O)Nc2cc(C)cc(C)n2)cc1	/	5	/	/	/
CCCCOc1ccccc1NC(=O)c1scc2c1OCCO2	/	13*	/	/	5
O=C(O)C(Cc1ccccc1)N1C(=O)/C(=C/c2cccs2)SC1=S (stereo not given)	/	15*	/	/	2
CCCCN(C)C(=O)c1nc2ccccn2c1CN1CCN(C(=O)c2cccs2)CC1	/	2	/	/	/
CCOc1ccc(/C=C/C(O)=C2/C(=O)N(C)C3(C)CC2c2ccccc2O3)cc1OC (stereo not given)	/	11*	/	/	2
